Format in all cases: functional
Test [1] deals with Escherichia coli. In words: Antibacterial activity against Escherichia coli (NIHJ JC-2) a sensitive gram-negative bacteria. The essentials:
(§1)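 Agar dilution on sensitivity test agar containing serial twofold antibiotic dilutions. Overnight tryptosoy broth cultures were diluted in the same broth to about 10^6 cells/mL, and one loopful was applied with an inoculating device. Plates were incubated at 37 °C for 18-20 h. MIC was taken as the lowest concentration inhibiting visible growth, in micrograms per milliliter.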

Test [2] has as its system Bacteria. In words: Geometric mean of the four MIC's of different sensitive gram negative bacteria expressed.
Test [3] concerns Escherichia coli. In words: Antibacterial activity against Escherichia coli (H) a sensitive gram-negative bacteria. The essentials:
as §1

Test [4] relates to Escherichia coli. Put plainly: Antibacterial activity against Escherichia coli (EC-14) a sensitive gram-negative bacteria. The essentials: as §1
For test [5], the system named is Klebsiella pneumoniae. Put plainly: Antibacterial activity against Kleb. pneumoniae (SRL-1) a sensitive gram-negative bacteria. Summed up:
as §1

Test [6] concerns Bacteria. Put plainly: Geometric mean of the four MIC's of different sensitive gram negative bacteria.

The values below come from ChEMBL document CHEMBL1123695, “Synthesis and 3'-substituent effects of some 7 alpha-methoxy-1-oxacephems on antibacterial activity and alkaline hydrolysis rates” (1987).

Molecules are shown by their SMILES. Values after ≈ are worked out from the molar mass of the structure shown.

With `CO[C@@]1(NC(=O)Cc2ccccc2)C(=O)N2C(C(=O)[O-])=C(CSc3nnnn3C)CO[C@@H]21.[Na+]`, the MIC amounted to 0.78 mg/L in test [1], 0.1 mg/L in test [3], 0.39 mg/L in test [4] and 0.39 mg/L in test [5]. The compound also showed a Geometric mean in test [2] of 0.684 µM.

With `CO[C@@]1(NC(=O)Cc2ccccc2)C(=O)N2C(C(=O)[O-])=C(C)CO[C@@H]21.[Na+]`, the MIC in test [1] was 200 mg/L; in test [3] it was 100 mg/L; in test [4] it was 100 mg/L; in test [5] it was 100 mg/L. In test [6], the Geometric mean came out at 323 µM.

Regarding `CO[C@@]1(NC(=O)Cc2ccccc2)C(=O)N2C(C(=O)[O-])=C(CC#N)CO[C@@H]21.[Na+]`, the MIC in test [1] was found to be 50 mg/L; in test [3] it was 12.5 mg/L; in test [4], 25 mg/L; in test [5], 25 mg/L. This compound also returned a Geometric mean in test [2] of 63.6 µM.

Regarding `CO[C@@]1(NC(=O)Cc2ccccc2)C(=O)N2C(C(=O)[O-])=C(CSC)CO[C@@H]21.[Na+]`, the MIC in test [1] was over 400 mg/L; in test [3], 50 mg/L; in test [4] it was 200 mg/L; in test [5] it was 100 mg/L. Moreover, the Geometric mean in test [2] came to 406 µM.

For `COCC1=C(C(=O)[O-])N2C(=O)[C@](NC(=O)Cc3ccccc3)(OC)[C@H]2OC1.[Na+]`, the MIC in test [1] stood at 200 mg/L; in test [3], 25 mg/L; in test [4], 100 mg/L; in test [5] it was 50 mg/L. The same compound had a Geometric mean in test [2] of 178 µM.

Regarding `CO[C@@]1(NC(=O)Cc2ccccc2)C(=O)N2C(C(=O)[O-])=C(COC(N)=O)COC21.[Na+]` (stereo not given in full), the MIC in test [1] turned out to be 3.13 mg/L; in test [3], 0.78 mg/L; in test [4] it was 0.78 mg/L; in test [5] it was 3.13 mg/L. This compound also returned a Geometric mean in test [2] of 3.66 µM.

For the compound `CO[C@@]1(NC(=O)Cc2ccccc2)C(=O)N2C(C(=O)[O-])=C(C[n+]3ccccc3)COC21` (stereo not given in full), the MIC in test [1], in test [3], in test [4] and in test [5] was 12.5 mg/L (≈ 29.5 µM) each time. In addition, in test [2], the Geometric mean worked out at 29.5 µM.

Consider `CO[C@@]1(NC(=O)Cc2ccccc2)C(=O)N2C(C(=O)[O-])=C(CO)CO[C@@H]21.[Na+]`, for which the MIC in test [1] was 100 mg/L; in test [3], 25 mg/L; in test [4] it was 50 mg/L; in test [5], 50 mg/L. The compound further came in with a Geometric mean in test [2] of 130 µM.

On to `CO[C@@]1(NC(=O)Cc2ccccc2)C(=O)N2C(C(=O)[O-])=C(COC(C)=O)CO[C@@H]21.[Na+]`, for which the MIC in test [1] was determined as 3.13 mg/L; in test [3] it was 0.78 mg/L; in test [4], 3.13 mg/L; in test [5] it was 1.56 mg/L. Moreover, the Geometric mean in test [2] came out at 4.36 µM.
